ChEMBL document CHEMBL1124913, “Aqua[1-(2,6-dichloro-4-hydroxyphenyl)-2- phenylethylenediamine](sulfato)platinum-(II) complexes with variable substituents in the 2-phenyl ring. 1. Synthesis and antitumor and estrogenic properties” (J Med Chem, 1990)
Several values for one entry are separate records, joined by “and”; a condition that tells them apart may be missing. Equal entries are not always repeated.

How the values were obtained:
[1] = tested on: P388; experiment: In vivo for antitumor effect on P388 Leukemia of the CDF1 mouse at dose 10 uM/kg administered intraperitoneally; type: functional, organism-based
Method in brief: (§1)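 P388 leukemia was passaged in female DBA/2 mice. Female CDF1 mice (18–22 g) received 1×10^6 cells ip in PBS on day 0. Groups of six (ten for solvent control) were dosed ip with aqueous solutions on days 1, 5 and 9. Median survival time = X + Y/2, with X and Y the first days reaching N/2 and N/2 + 1 deaths. %T/C = treated/control median survival ×100.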

[2] = target: T1, Estrogen receptor (Mus musculus) (UniProt O08537+P19785); experiment: (§2) Administered subcutaneously on three consecutive days at a dose of 10 uM /Kg.; type: functional
Method in brief: (§3)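 Immature female NMRI mice, 19 days old, in groups of six. Compounds were dissolved in water and given as 0.1 mL sc on days 1, 2 and 3; controls got vehicle and standards got estrone 0.4 μg. Animals were killed 24 h after the last dose. Uteri were fixed in Bouin solution, dried at 100 °C for 18 h and weighed. E = [uterine dry weight (mg)/body weight (g)]100, and estrogenic effect = (E_T − E_V)/(E_S − E_V)100.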

[3] = target: T1, Estrogen receptor (Mus musculus); experiment: Administered subcutaneously on three consecutive days at a dose of 1000 uM /Kg; type: functional; method in brief: as §3
[4] = tested on: P388; experiment: In vivo antitumor effect on P388 Leukemia in CDF1 mice, median survival time in days at 20 umol/kg; type: functional, organism-based; settings: Mus musculus; method in brief: as §1
[5] = target: T1, Estrogen receptor (Mus musculus); experiment: Estrogenic effect on subcutaneous 100 uM/kg dose for 3 days; type: functional; method in brief: as §3
[6] = tested on: P388; experiment: In vivo for antitumor effect on P388 Leukemia of the CDF1 and median survival time of the animals in days was reported at a concentration of 20 uM/Kg; type: functional, organism-based; settings: Mus musculus; method in brief: as §1
[7] = tested on: Mus musculus; experiment: Ratio of median survival time of tested group to that of control group of animals was reported at a concentration of 20 uM/Kg; type: functional, organism-based; method in brief: as §1
[8] = target: T1, Estrogen receptor (Mus musculus); experiment: Estrogenic effect on subcutaneous 10 uM/kg dose for 3 days; type: functional; method in brief: as §3
[9] = tested on: P388; experiment: In vivo for antitumor effect on P388 Leukemia of the CDF1 and median survival time of the animals in days was reported at a concentration of 40 uM/Kg; type: functional, organism-based; settings: Mus musculus; method in brief: as §1
[10] = tested on: P388; experiment: In vivo for antitumor effect on P388 Leukemia of the CDF1, and median survival time of the animals in days was reported at a concentration of 40 uM/Kg; type: functional, organism-based; settings: Mus musculus; method in brief: as §1
[11] = target: T1, Estrogen receptor (Mus musculus); experiment: (§4) Administered subcutaneously on three consecutive days at a dose of 100 uM /Kg.; type: functional; method in brief: as §3
[12] = tested on: P388; experiment: In vivo for antitumor effect on P388 Leukemia of the CDF1 mouse at dose 40 uM/kg administered intraperitoneally; type: functional, organism-based; method in brief: as §1
[13] = tested on: P388; experiment: In vivo for antitumor effect on P388 Leukemia of the CDF1 mouse at dose 20 uM/kg administered intraperitoneally; type: functional, organism-based; method in brief: as §1
[14] = tested on: P388; experiment: In vivo for antitumor effect on P388 Leukemia of the CDF1 and median survival time of the animals in days was reported at a concentration of 10 uM/Kg; type: functional, organism-based; settings: Mus musculus; method in brief: as §1
[15] = tested on: P388; experiment: In vivo antitumor effect on P388 Leukemia in CDF1 mice, median survival time in days at 10 uM/kg; type: functional, organism-based; settings: Mus musculus; method in brief: as §1
[16] = target: T1, Estrogen receptor (Mus musculus); experiment: as §2; type: functional; method in brief: as §3; remark: listed apart in the source
[17] = target: T1, Estrogen receptor (Mus musculus); experiment: as §4; type: functional; method in brief: as §3; remark: listed apart in the source
[18] = tested on: Mus musculus; experiment: Ratio of median survival time of tested group to that of control group of animals was reported at a concentration of 40 uM/Kg; type: functional, organism-based; method in brief: as §1
[19] = target: T1, Estrogen receptor (Mus musculus); experiment: Administered subcutaneously on three consecutive days at a dose of 1000 uM /Kg.; type: functional; method in brief: as §3
[20] = target: T1, Estrogen receptor (Mus musculus); experiment: Estrogenic effect on subcutaneous 1000 umol/kg dose for 3 days; type: functional; method in brief: as §3
[21] = tested on: Mus musculus; experiment: Ratio of median survival time of tested group to that of control group of animals was reported at a concentration of 10 uM/Kg; type: functional, organism-based; method in brief: as §1
[22] = tested on: P388; experiment: In vivo antitumor effect on P388 Leukemia in CDF1 mice at 5 umol/kg intraperitoneal dose; type: functional, organism-based; settings: Mus musculus; method in brief: as §1
[23] = tested on: P388; experiment: In vivo antitumor effect on P388 Leukemia in CDF1 mice, median survival time in days at 5 umol/kg; type: functional, organism-based; settings: Mus musculus; method in brief: as §1
[24] = tested on: Mus musculus; experiment: Ratio of median survival time of tested group to control group at 5 umol/kg; type: functional, organism-based; method in brief: as §1

| Substance | T-C [1] | Estrogenic effect [2] | Estrogenic effect [3] [%] | MST [6] | T/C [7] | MST [9] | MST [10] | Estrogenic effect [11] [%] | T-C [12] | T-C [13] | MST [14] | MST [15] | Estrogenic effect [16] | Estrogenic effect [17] | T/C [18] | Estrogenic effect [19] | T/C [21] | further results |
| --- | --- | --- | --- | --- | --- | --- | --- | --- | --- | --- | --- | --- | --- | --- | --- | --- | --- | --- |
| Aqua[threo-1-(-2-chloro-4-hydroxyhenyl)-2-(2,6-dichloro-4-hydroxyphenyl) ethylenediamine](sulfato) platinum (II)(threo-9-Ptso4) | -1.8 g and -2.4 g | 39% | 117 | 13 | 155% and 144% | 14 | 14.5 | 141 | -2.9 g and -1.9 g | -1.8 g and -1.2 g | 11.5 | 14 | 9 and 11 | 21 and 22 | 161% and 155% | 86 and 91 | – | MST [4]: 14; Estrogenic effect [5]: 14%; Estrogenic effect [8]: 10%; Estrogenic effect [20]: 35% |
| Aqua[erythro-1-(-3-hydroxyhenyl)-2-(2,6-dichloro-4-hydroxyphenyl) ethylenediamine](sulfato) platinum (II)(erythro-4-Ptso4) | -0.9 g and -1.5 g | 0% | 0 | 14.5 and 13.5 | 161% and 169% | 15.5 | 8 | 0 | -4.6 g and -2.6 g | -1.7 g and -1.9 g | 14 | 13 | – | – | – | 19 and 32 | 156% and 163% | – |
| Aqua [threo-1-(-2-fluoro-4-hydroxyhenyl)-2-(2,6-dichloro-4-hydroxyphenyl) ethylenediamine](sulfato) platinum (II) | – | 1% and 0% | – | 15 and 14 | 166% and 155% | 15.5 and 14 | – | – | -3.8 g and -2.4 g | -2.2 g and -1.2 g | 14 and 12 | – | 9 and 11 | 11 and 13 | 172% and 155% | 20 and 52 | 155% and 133% | – |
| CISPLATIN | – | – | – | – | – | – | – | – | – | – | – | – | – | – | – | – | – | T-C [22]: -3.8 g; MST [23]: 19; T/C [24]: 238% |
